Screens as filed in PubChem.
Compounds with a hit are over-represented: about 12% of the library has one in this group of screens.
Wee1 stabilizer – inhibitors of human Wee1 degradation. P30291. AID 1321. HeLa Luc-Wee1K328M stability, luciferase luminescence; 100% = proteasome inhibitor MG132 effect. reporter increase, % at 5 µM. actives 1.2% (n = 220,000);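 active means activation above the mean of all tested compounds plus 3 SD, set per screening run, cut at about 8.8% in these data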;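 further: cells exposed to compound for 20 h before luminescence read; 0% = DMSO alone and 100% = MG132 at 30 µM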
L major viab – inhibitors of Leishmania major promastigote growth. Leishmania major promastigotes, resazurin fluorescence viability. inhibition, % at 10 µM. actives 9% (n = 200,000);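 further: promastigotes grown with compound for 44 hours at 28 °C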
PKD1 inh – inhibitors of human PKD1 kinase. PKD1 kinase fluorescence polarization assay. Q15139. inhibition, % (test concentration not listed). actives 0.056% (n = 200,000)
Target sequence (Q15139 whole entry, looked up): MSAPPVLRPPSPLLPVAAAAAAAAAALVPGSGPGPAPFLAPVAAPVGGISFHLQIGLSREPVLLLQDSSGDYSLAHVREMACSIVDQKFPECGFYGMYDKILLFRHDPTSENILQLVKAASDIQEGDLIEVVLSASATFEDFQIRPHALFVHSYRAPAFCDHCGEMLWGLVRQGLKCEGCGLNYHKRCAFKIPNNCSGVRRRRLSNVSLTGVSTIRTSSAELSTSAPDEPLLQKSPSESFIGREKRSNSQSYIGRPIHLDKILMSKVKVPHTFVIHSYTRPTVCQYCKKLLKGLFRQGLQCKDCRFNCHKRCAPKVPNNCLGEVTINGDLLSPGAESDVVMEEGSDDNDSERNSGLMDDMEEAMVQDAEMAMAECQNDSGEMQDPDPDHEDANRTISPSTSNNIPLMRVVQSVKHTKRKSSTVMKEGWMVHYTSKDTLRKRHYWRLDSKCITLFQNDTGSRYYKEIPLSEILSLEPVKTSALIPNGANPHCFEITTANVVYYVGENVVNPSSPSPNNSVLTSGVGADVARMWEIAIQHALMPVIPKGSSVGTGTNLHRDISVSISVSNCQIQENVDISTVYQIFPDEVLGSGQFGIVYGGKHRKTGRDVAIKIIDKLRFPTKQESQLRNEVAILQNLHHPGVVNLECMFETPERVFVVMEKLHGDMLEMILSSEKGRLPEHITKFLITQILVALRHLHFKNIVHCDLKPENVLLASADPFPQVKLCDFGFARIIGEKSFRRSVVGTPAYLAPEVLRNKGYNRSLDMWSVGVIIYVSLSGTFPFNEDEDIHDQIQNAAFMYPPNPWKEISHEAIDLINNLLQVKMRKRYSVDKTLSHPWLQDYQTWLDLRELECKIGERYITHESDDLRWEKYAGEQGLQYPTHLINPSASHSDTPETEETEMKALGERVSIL
Arbovirus inh – arbovirus infection inhibition; arbovirus infection cell-based antiviral screen; inhibition, % at 10 µM; actives 0.37% (n = 200,000); in the data active means inhibition above about 30%
CHOP inhibitor – CHOP inhibition in unfolded protein response; CHO-K1 CHOP-promoter luciferase, tunicamycin-induced, 15-18 h; inhibition, % at 10 µM; actives 3.8% (n = 220,000); AID 2732;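 active means compounds that reduced the stress-induced luciferase reporter signal by more than about 70% of percent inhibition, limit read from the data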;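 further: 0% = tunicamycin plus vehicle and 100% = wells without tunicamycin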
Rad51 HR inh – Rad51 (human) homologous recombination inhibition | Q06609 | hRad51 DNA strand exchange, fluorescence dequenching | inhibition, % at 10 µM | actives 0.085% (n = 200,000) | AID 1385;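 active means inhibition above 40% at the single screening dose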;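 further: 0% = DMSO control wells and 100% = blanks with heterologous ssDNA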
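material = hRad51 filaments on single-stranded DNA | timing = filaments 15 min 37 °C, then compound 30 min | signal = FRET fluorescence dequenching, excitation 485 nm, emission 520 nm | benchmarks = control wells and blank wells on each plate | evaluation = percent inhibition relative to plate controls and blanks | compound = 10 µM final, single point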
Numbers without * were called inactive; . = no result shown. Unless noted, no stated cut-off is given here; in the data, active means inhibition above about 50%; inactive means the rest.

SMILES	Wee1 stabilizer	L major viab	PKD1 inh	Arbovirus inh	CHOP inhibitor	Rad51 HR inh
CCC(=O)Nc1ccc(NC(=O)CSc2nnnn2-c2ccc3c(c2)OCCO3)cc1	0.1	-5.8	2.1	-6.1	48.7	12.4
O=C(OC(C(=O)NCc1ccc2c(c1)OCO2)c1ccncc1)c1ccc(Cl)nc1 (stereo unspecified)	1.1	-4.6	4.0	3.3	-7.6	10.3
COc1cc(OC)cc(C(=O)NCCOc2ccccc2)c1	-1.7	3.5	-8.3	4.0	10.7	-5.9
C1=C(CCNCC2CC2)CCCC1	-2.4	-0.3	-10.5	3.8	11.3	-6.5
COC(=O)c1cc(C(=O)c2ccc(Cl)cc2Cl)cn1C	0.5	-6.5	-2.9	-0.7	71.7*	-7.5
C(=C\c1ccco1)/C=N/n1cnnc1	9.7*	-4.8	-15.4	4.5	34.5	-1.5
COc1cccc(/C=C/C(=O)c2ccc[nH]2)c1	1.7	100.2*	3.5	-14.9	5.4	.
CCOC(=O)c1c(C)[nH]c(C)c1C(=O)CSc1nc2ccccc2c(=O)n1-c1ccc(Cl)cc1	-3.2	11.4	0.2	4.1	22.0	7.5
COc1ccc(/C=C2\SC(=S)N(Cc3cccnc3)C2=O)cc1C	2.5	15.8	7.8	-14.8	88.2*	.
COC(=O)Oc1c(Br)c(=O)oc2ccccc12	-1.5	-3.5	-0.8	-2.3	85.3*	-6.0
O=C(CSc1ncccn1)N1CCC(Cc2ccccc2)CC1	-0.8	1.4	0.8	-12.4	9.9	0.2
COC(=O)C(Cc1c[nH]c2ccccc12)NC(=O)c1cccs1 (stereo unspecified)	-1.8	.	.	.	4.9	10.0
CCCc1cc(=O)[nH]c(SCC(=O)CSc2nc(CCC)cc(=O)[nH]2)n1	4.2	-11.7	-14.3	18.7	38.6	2.4
CC(C)(C)OC(=O)N1CCC(c2cc(=O)n3[nH]c(-c4ccc(Cl)cc4)cc3n2)CC1	-1.1	-0.6	-3.5	-13.5	70.0*	7.2
CCC(C)c1ccc(NC(=S)NC2CCN(Cc3ccccc3)CC2)cc1 (stereo unspecified)	1.8	86.6*	6.2	-34.1	86.8*	-1.1
CN(C(=S)NC(=O)c1ccc(Br)o1)c1ccccc1	-2.3	-8.5	1.3	9.4	-0.2	.
Cc1ccc(NC(=O)c2ccccc2)cc1	0.3	-3.2	-7.3	0.5	-47.9	5.6
Cc1ccc(NS(=O)(=O)c2ccc(NC(=O)c3cccs3)cc2)cc1	-2.8	-0.3	-6.2	-1.3	77.3*	-5.8
Cc1cc(-c2n[nH]c(=S)n2/N=C/C(Cl)=C/c2ccccc2)n[nH]1	-0.6	70.0*	4.5	-5.2	-80.8	7.5
Cc1ccc(S(=O)(=O)c2c(C)nn(-c3ccccc3)c2OC(=O)c2ccco2)cc1	6.2	-9.0	-2.9	-0.1	102.8*	3.3
C=CCCCCCCCCC(=O)Nc1ncccn1	4.6	.	.	.	-17.9	3.1
CN(C)CCCCCCCCCCC(=O)/C=N/O	0.5	99.4*	11.7	.	.	1.8
CN(C)S(=O)(=O)c1ccc(N=Cc2c(C(F)(F)F)[nH]n(C)c2=O)cc1	-3.0	-4.8	-3.5	4.3	6.6	5.5
COc1ccc(NS(=O)(=O)c2ccc(NC(=S)NC(=O)c3ccc(Br)cc3)cc2)nn1	2.1	84.7*	1.1	2.6	16.8	-5.8
COc1ccccc1N=c1oc2c(OC)cccc2cc1C(=O)NCc1ccco1	-0.9	0.4	-5.1	-10.6	83.0*	-8.0
SMILES	Wee1 stabilizer	L major viab	PKD1 inh	Arbovirus inh	CHOP inhibitor	Rad51 HR inh
CC1CCc2cc(F)ccc2N1C(=O)CCl (stereo unspecified)	1.6	75.0*	-6.7	-8.2	92.0*	-5.5
CCCCCCCCNC(=O)c1cccnc1SCC(=O)Nc1ccc(OC)cc1OC	-0.1	85.9*	3.1	-8.2	62.2	6.8
CCc1nnc(NC(=O)CSc2nnc(-c3c[nH]c4ccccc34)n2C)s1	-0.4	-6.7	-14.1	-1.7	-1.0	-6.4
COc1ccc(/C=C2\SC(=O)N(CCNC(=O)C3CC4C=CC3C4)C2=O)cc1 (stereo unspecified)	3.2	95.8*	5.5	4.4	7.9	17.0
CN(C)S(=O)(=O)c1ccc(C(=O)NCc2nnc(SCC(=O)Nc3ccc(F)cc3)n2-c2ccc(F)cc2)cc1	0.7	-11.2	-2.3	2.3	16.1	-4.1
O=C(Nc1nc(-c2ccccn2)cs1)c1ccc(S(=O)(=O)N2CCCCC2)cc1	2.3	.	.	.	.	19.6
COc1ccc(-c2csc(CCN3N=C(C)CC3=O)n2)cc1	-1.0	5.1	-1.2	-3.4	20.9	4.9
Cn1c(=O)c2[nH]c(N=NNc3ccccc3F)nc2n(C)c1=O	2.3	.	.	.	5.4	4.8
CCCOC(=O)c1ccc(Oc2cn[nH]c2-c2ccc(OCC(=O)NN)cc2O)cc1	-0.1	.	.	.	2.4	-4.5
C=CCN1C(=O)C(CC(=O)Nc2ccc(OCCC)cc2)N(CCCN2CCN(Cc3ccccc3)CC2)C1=S (stereo unspecified)	-4.8	99.7*	-3.9	-28.0	94.0*	-28.0
COc1ccc(Cn2nnnc2C(c2cccnc2)N2CCN(c3ccc(O)cc3)CC2)cc1 (stereo unspecified)	-1.3	94.2*	-4.5	-4.6	12.6	10.1
CC(NC(=S)Nc1ccccc1C(F)(F)F)C1CC2CCC1C2 (stereo unspecified)	1.8	35.4	-0.1	3.9	-8.8	-2.3
CCCc1cc(=O)n2[nH]c(-c3ccccc3)cc2n1	-2.8	2.5	-2.0	-5.9	18.6	9.8
Cc1cc(CN(C)Cc2cn(C)nc2-c2ccc(Oc3ccccc3)cc2)on1	-0.7	.	.	.	5.1	.
Cn1ncc2c(=O)[nH]cnc21	-3.4	-5.9	-2.6	13.9	10.7	4.3
O=C(O)CSc1nc(-c2ccc(Cl)cc2)nc2c1oc1ccccc12	-1.2	-5.1	-2.2	34.8*	74.3*	.
CCOc1ccc(N2C(=O)CC(N(Cc3ccco3)C(=O)CCC(=O)O)C2=O)cc1 (stereo unspecified)	7.3	4.5	-6.7	-1.1	-4.2	.
COc1cc2nc(SCC(=O)NCc3ccco3)n(Cc3ccc(Cl)cc3)c(=O)c2cc1OC	0.3	-3.5	-9.1	5.5	88.7*	2.1
CCOc1ccccc1NC(=O)NCc1ccco1	-2.1	.	.	.	6.0	.
Fc1ccc(C2CCCN2Cc2nc(CC3CC3)no2)cc1 (stereo unspecified)	0.2	56.6*	-0.7	4.6	51.6	-2.0
CCOc1cc(S(=O)(=O)N2CCC(Cc3ccccc3)CC2)c(OCC)cc1-n1cnnn1	0.4	23.2	8.1	7.2	-33.6	-3.3
O=C(Nc1ccccc1F)Oc1cccc(OC(=O)Nc2ccccc2F)c1	-1.6	.	.	.	-1.9	5.4
